Measured values pooled from the literature.

Structure (SMILES)	target or system	test	test system	conditions	endpoint	result
N=c1c2c(-c3ccccc3)c(-c3ccccc3)n(Cc3ccccc3)c2ncn1[C@H]1CC[C@H](O)CC1	–	–	male cynomolgus monkey, plasma	oral, 1 mg/kg, single dose	bioavailability	> 80%
Cc1ncc2n1-c1ccc(Cl)cc1C(c1ccccc1F)=NC2	–	–	human, plasma	oral, 2 mg	Cmax	10.3 ng/mL
N=C(N)NCCC[C@@H](NC(=O)[C@@H](N)Cc1ccccc1)C(=O)N[C@@H](Cc1ccccc1)C(=O)N[C@@H](CCCCN)C(N)=O	–	–	human, plasma	subcutaneous, 25 mg, patients	Cmax	973 ng/mL
COc1ccc2c(c1)[C@]13CCCC[C@@H]1[C@H](C2)N(C)CC3	–	–	Caco-2	10 µM, pH 6.5	efflux ratio	2
CC[C@H](C)[C@H](NC(=O)[C@H](CC(C)C)NC(=O)[C@H](Cc1c[nH]c2ccccc12)NC(=O)[C@H](CCC(N)=O)NC(=O)[C@@H](NC(=O)[C@H](Cc1ccccc1)NC(=O)[C@H](C)NC(=O)[C@H](CCCCNC(=O)COCCOCCNC(=O)COCCOCCNC(=O)CC[C@H](NC(=O)CCCCCCCCCCCCCCCCCCC(=O)O)C(=O)O)NC(=O)[C@H](CCC(N)=O)NC(=O)[C@H](C)NC(=O)[C@@H](NC(=O)[C@H](CCCCN)NC(=O)[C@H](CC(=O)O)NC(=O)[C@H](CC(C)C)NC(=O)C(C)(C)NC(=O)[C@@H](NC(=O)[C@H](CO)NC(=O)[C@H](Cc1ccc(O)cc1)NC(=O)[C@H](CC(=O)O)NC(=O)[C@H](CO)NC(=O)[C@@H](NC(=O)[C@H](Cc1ccccc1)NC(=O)[C@@H](NC(=O)CNC(=O)[C@H](CCC(=O)O)NC(=O)C(C)(C)NC(=O)[C@@H](N)Cc1ccc(O)cc1)[C@@H](C)O)[C@@H](C)O)[C@@H](C)CC)[C@@H](C)CC)C(C)C)C(=O)N[C@@H](C)C(=O)NCC(=O)NCC(=O)N1CCC[C@H]1C(=O)N[C@@H](CO)C(=O)N[C@@H](CO)C(=O)NCC(=O)N[C@@H](C)C(=O)N1CCC[C@H]1C(=O)N1CCC[C@H]1C(=O)N1CCC[C@H]1C(=O)N[C@@H](CO)C(N)=O	–	–	human, plasma	subcutaneous, 1.5 mg, multiple doses, healthy volunteers	Cmax	198 ng/mL
CCOC(=O)c1c(NCc2ccc(SC)cc2)c2cccc(C)c2[nH]c1=O	FRT	cell growth or viability, MTS	–	48 h	CC50	91.6 µM
c1cc([C@H]2CC[C@]3(CC2)OO[C@]2(O3)C3CC4CC(C3)CC2C4)ccc1OCCN1CCOCC1	–	–	human, plasma	oral, 1200 mg, patients	Cmax	1500 ng/mL
O=C(NCc1ccc(F)cc1)c1cccc(Nc2ccc(-c3ccccc3)nn2)c1	FRT	cell growth or viability, MTS	–	48 h	CC50	> 100 µM
CN1CCCCC1Cn1cc(C(=O)c2cc([N+](=O)[O-])ccc2I)c2ccccc21 (racemic)	–	–	mouse, brain	intravenous, 25 mg/kg	Tmax	15 min
